Data published in paper PMC11865470 (Communications Biology, 2025).
Entries after “also recorded” stand apart in the source; their conditions may differ.

What was measured:
[1] = target: T1, mouse Otop1 (mOtop1) channels (Mus musculus, UniProt Q80VM9); assay: whole-cell patch-clamp, "on-current" analysis of acid/alkali-evoked currents; format: cell-based
T1 sequence (Q80VM9 1-600): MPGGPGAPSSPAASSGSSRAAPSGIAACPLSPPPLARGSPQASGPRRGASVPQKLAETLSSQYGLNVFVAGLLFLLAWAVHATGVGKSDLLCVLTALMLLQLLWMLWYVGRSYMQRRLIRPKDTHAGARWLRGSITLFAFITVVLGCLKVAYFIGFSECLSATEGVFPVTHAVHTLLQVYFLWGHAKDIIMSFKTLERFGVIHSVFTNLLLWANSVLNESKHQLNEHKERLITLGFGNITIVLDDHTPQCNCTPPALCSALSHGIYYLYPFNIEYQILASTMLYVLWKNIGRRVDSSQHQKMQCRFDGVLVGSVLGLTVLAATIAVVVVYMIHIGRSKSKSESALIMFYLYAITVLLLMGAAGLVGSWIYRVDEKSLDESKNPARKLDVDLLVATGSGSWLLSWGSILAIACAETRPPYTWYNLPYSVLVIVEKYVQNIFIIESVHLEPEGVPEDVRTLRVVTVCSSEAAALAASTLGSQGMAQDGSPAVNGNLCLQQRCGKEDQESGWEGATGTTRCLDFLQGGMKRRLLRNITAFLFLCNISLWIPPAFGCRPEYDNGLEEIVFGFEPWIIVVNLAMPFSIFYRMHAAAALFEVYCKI

[2] = target: T2, Otop1 channels from human origin (hOtop1) (Homo sapiens, UniProt Q7RTM1); assay: whole-cell patch-clamp, pH 5.5-evoked currents; format: cell-based; settings: 10 μM
T2 sequence (Q7RTM1 1-612): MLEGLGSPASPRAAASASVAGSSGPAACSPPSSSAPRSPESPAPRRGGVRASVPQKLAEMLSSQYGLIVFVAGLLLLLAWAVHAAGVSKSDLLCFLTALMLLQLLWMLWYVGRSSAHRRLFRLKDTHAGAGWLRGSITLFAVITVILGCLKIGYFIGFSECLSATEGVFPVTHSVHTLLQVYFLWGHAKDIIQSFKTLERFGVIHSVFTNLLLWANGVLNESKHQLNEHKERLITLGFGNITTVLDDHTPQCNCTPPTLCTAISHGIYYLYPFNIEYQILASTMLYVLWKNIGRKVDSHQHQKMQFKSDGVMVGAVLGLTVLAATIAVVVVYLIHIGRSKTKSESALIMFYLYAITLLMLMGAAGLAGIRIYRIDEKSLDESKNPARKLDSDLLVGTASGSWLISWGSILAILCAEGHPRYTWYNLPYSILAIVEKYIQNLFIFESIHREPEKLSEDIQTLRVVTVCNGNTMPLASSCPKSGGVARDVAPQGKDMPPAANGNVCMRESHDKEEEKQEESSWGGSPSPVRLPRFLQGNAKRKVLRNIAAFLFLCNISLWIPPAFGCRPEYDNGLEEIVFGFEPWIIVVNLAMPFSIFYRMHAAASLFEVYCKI
Outline: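 Channel plasmid (2.5 μg) was co-transfected with EGFP plasmid (0.5 μg) using Lipofectamine 2000 into PAC-knockout HEK293T cells. Whole-cell recording 16–24 h after seeding, with Cs-aspartate pipette solution (pH 7.3). Currents evoked by pH 5.5 bath (160 mM NMDG-Cl, 2 mM CaCl2, 10 mM MES); test compound 10 μM.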

NaV1.2 = NaV1.2 (Rattus norvegicus, UniProt P04775); assay: whole-cell patch-clamp, off-target channel, 10 μM compound; format: cell-based; settings: vs 0.1% DMSO
Outline: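 NaV channels, transiently transfected HEK293T cells, whole-cell, 16–24 h after seeding. Pipette (mM): 140 CsF, 1 EGTA, 10 NaCl, 10 HEPES, pH 7.4. Bath (mM): 140 NaCl, 5 KCl, 2 CaCl2, 1 MgCl2, 10 glucose, 10 HEPES, pH 7.4. Bath with 0.1% DMSO applied before 10 μM test compound. Inhibition ratios compared by unpaired t-test, n = 5.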

KV1.3 = KV1.3 (Homo sapiens, UniProt P22001); assay: whole-cell patch-clamp, off-target channel, 10 μM compound; format: cell-based
Outline: (§1)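 KV channels in transiently transfected HEK293T cells, whole-cell. Pipette (mM): 140 KCl, 2.5 MgCl2, 11 EGTA, 10 HEPES, pH 7.4. Bath (mM): 145 NaCl, 2.8 KCl, 2 CaCl2, 1 MgCl2, 10 glucose, 10 HEPES, pH 7.4. 0.1% DMSO bath applied, then 10 μM test compound. DMSO vs compound inhibition ratio compared by unpaired t-test, n = 5.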

KV2.1 = assay: as above; format: cell-based, Mus musculus; settings: for sensitivity of channel to compound: vs 0.1% DMSO
Outline: as §1

KV4.2 = target: T3, KV4.2 (Rattus norvegicus, UniProt Q63881); assay: as above; format: cell-based; settings: for sensitivity of channel to compound: vs 0.1% DMSO
T3 sequence (Q63881 1-630): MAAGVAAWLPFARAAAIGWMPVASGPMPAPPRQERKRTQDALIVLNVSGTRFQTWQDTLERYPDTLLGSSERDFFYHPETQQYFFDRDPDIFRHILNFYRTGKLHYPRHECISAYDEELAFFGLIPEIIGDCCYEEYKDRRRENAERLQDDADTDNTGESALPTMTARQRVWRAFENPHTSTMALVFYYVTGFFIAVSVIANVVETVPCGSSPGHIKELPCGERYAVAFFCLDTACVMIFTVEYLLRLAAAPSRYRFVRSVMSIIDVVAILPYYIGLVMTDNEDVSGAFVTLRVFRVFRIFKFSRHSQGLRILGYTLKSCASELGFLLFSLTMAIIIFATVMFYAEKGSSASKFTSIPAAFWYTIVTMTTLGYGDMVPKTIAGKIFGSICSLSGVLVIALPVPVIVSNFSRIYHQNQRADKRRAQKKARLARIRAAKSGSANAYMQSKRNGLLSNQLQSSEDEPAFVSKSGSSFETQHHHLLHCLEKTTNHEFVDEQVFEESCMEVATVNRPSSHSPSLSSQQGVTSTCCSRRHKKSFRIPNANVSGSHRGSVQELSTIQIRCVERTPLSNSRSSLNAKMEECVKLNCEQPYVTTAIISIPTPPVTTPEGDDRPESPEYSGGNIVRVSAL
Outline: as §1

[3] = target: T4, mOtop1 channels co-expressed in HEK293 cells (Mus musculus, UniProt Q80VM9); assay: live cell intracellular pH imaging; format: cell-based; settings: 10 μM; for effect on intracellular pH changes mediated by mOtop1, acidification: extracellular pH 6.0/5.0; for effect on intracellular pH changes mediated by mOtop1, alkalinization: extracellular pH 8.5
T4 sequence (Q80VM9 1-600): T1 sequence (Q80VM9 1-600)
Outline: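 HEK293 cells were electroporated (180 V, 25 ms) with pHmScarlet-mTurquise2, with or without mOtop1, and imaged 24 h later. Cells sat in pH 7.4 solution (mM: 140 KCl, 10 NaCl, 1 MgCl2, 20 HEPES), then were shifted to pH 8.5 (Tris), 6.0 (MES) or 5.0 (HomoPIPES). Test compound was 10 μM in the stimulus solution, with acetic acid pH 5.0 as positive control. FpHmScarlet/FmTurquise2 ratio read every 2 s.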

[4] = EC50s, enhancing acid-evoked Otop1 currents, summary statement
[5] = apparent EC50, potentiation of mOtop1 currents, pH 5.5, on-current analysis, n = 5

Chain of NaV1.2 (P04775 whole entry): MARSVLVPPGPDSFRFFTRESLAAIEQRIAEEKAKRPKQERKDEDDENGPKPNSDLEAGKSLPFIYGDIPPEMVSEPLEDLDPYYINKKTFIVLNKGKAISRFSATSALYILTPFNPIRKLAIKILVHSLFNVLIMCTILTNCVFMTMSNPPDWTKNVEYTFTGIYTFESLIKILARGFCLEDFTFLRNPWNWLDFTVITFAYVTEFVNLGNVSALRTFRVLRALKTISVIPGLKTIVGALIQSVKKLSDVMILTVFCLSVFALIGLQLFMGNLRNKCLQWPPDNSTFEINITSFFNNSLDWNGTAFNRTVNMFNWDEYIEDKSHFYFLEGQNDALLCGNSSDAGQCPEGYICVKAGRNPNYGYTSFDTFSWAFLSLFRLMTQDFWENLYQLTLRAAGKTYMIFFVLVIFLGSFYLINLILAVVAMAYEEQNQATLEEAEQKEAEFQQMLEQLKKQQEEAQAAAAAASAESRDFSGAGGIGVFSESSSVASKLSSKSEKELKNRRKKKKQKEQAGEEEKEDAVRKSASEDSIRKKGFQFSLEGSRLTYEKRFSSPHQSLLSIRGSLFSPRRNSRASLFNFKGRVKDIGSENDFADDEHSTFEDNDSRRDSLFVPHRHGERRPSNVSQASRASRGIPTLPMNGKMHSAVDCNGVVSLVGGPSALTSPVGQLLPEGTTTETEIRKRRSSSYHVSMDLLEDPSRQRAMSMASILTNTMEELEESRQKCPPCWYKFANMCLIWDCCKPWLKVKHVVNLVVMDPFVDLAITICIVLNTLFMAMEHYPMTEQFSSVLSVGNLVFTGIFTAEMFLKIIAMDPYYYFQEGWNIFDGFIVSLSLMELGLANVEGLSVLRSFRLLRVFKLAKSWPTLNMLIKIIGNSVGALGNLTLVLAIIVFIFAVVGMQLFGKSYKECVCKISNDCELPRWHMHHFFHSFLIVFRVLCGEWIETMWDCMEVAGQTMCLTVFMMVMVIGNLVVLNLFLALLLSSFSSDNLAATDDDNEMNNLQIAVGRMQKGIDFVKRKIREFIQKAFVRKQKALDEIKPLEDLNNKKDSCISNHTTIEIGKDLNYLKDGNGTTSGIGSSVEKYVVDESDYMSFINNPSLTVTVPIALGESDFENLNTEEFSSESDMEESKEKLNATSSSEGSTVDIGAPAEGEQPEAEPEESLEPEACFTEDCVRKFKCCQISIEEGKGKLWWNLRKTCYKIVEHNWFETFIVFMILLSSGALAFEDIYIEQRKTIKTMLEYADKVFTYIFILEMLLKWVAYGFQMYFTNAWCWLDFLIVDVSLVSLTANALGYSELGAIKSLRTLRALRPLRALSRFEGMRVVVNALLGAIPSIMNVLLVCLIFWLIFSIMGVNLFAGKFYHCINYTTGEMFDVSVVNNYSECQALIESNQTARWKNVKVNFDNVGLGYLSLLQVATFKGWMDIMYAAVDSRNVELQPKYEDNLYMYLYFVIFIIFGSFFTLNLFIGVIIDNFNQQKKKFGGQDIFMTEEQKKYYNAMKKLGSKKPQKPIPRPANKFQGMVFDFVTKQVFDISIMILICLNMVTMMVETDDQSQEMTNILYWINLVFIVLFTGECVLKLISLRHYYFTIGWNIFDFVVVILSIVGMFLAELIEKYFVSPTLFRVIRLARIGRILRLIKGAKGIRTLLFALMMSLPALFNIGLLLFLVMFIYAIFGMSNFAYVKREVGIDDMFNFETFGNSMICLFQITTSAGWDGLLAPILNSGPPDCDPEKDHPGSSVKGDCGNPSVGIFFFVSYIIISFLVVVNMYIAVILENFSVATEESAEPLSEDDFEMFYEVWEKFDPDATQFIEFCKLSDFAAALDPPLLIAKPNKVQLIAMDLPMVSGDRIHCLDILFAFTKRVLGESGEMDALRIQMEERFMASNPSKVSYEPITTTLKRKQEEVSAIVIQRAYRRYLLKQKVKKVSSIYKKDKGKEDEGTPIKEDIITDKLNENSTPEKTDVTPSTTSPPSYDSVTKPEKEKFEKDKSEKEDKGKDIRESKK
Chain of KV1.3 (P22001 whole entry): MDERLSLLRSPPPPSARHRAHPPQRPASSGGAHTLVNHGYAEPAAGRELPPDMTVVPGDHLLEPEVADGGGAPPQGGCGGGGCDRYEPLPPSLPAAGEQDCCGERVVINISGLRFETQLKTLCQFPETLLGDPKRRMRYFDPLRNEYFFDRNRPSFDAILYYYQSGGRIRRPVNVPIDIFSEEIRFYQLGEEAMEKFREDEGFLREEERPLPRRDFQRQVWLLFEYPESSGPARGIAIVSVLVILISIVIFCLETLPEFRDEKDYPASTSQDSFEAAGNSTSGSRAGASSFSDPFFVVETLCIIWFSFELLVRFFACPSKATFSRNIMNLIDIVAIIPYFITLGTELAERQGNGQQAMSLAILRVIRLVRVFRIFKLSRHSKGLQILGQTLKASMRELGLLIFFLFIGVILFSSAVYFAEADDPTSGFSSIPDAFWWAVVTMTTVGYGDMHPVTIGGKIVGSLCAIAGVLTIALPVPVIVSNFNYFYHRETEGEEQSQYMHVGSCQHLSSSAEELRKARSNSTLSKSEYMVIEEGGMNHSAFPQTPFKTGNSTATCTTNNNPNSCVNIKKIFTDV

direct activation of the Otop1 channel [1]	effect on pH 3.5-activated mOtop1 currents ([1]; 10 μM)	EC50 [1, 4] [µM]	EC50 [1, 5] [µM]	effect on hOtop1 currents [2]	sensitivity of channel to compound (NaV1.2)	sensitivity of channel to compound (KV1.3; vs 0.1% DMSO)	sensitivity of channel to compound (KV4.2)	effect on intracellular pH changes mediated by mOtop1, acidification [3]	effect on intracellular pH changes mediated by mOtop1, alkalinization [3]	inhibition ratio (KV1.3) [%]	inhibition ratio (KV4.2) [%]	effect on mOtop1 activity at alkaline or neutral pH ([1]; 10 μM, alkaline and neutral pH)	effect on pH 4.5-6.0 acid-activated mOtop1 currents ([1]; 10 μM, compared to the pH 3.5 group, Fig 1E)	EC50 ([1]; EC50, potentiation of mOtop1 currents, pH 6.0, on-current analysis, n = 5) [µM]	Structure (SMILES)	effect on pH 5.5-activated mOtop1 currents ([1]; 10 μM, pH 5.5)	sensitivity of channel to compound (KV2.1)	inhibition ratio (KV2.1) [%]
without directly activating	did not potentiate	~10	12.2 ± 3.4	potent potentiation effects	completely resistant	completely resistant	completely resistant	increases intracellular pH changes	no effect	–	–	–	–	–	Cc1cc(NC(=O)c2ccc(Br)o2)ccc1NC(=O)c1ccco1 [B2FAMP, 5-Bromo-N-[4-(2-furoylamino)-3-methylphenyl]-2-furamide]	robust potentiation effects; also recorded: markedly potentiated; also recorded: potent potentiation effects	completely resistant	–
without directly activating	no detectable effect	~10	10.3 ± 2.6	potent potentiation effects	completely resistant	–	completely resistant	increases intracellular pH changes	no effect	15.9	–	did not affect	potently potentiated	8.9 ± 4.7	Cc1ccc(C(=O)Nc2ccc3ccccc3c2)o1 [MFaN, 5-methyl-N-2-naphthyl-2-furamide]	robust potentiation effects; also recorded: potent potentiation effects	–	20.0

Structure (SMILES)	direct activation of the Otop1 channel [1]	effect on pH 3.5-activated mOtop1 currents ([1]; 10 μM)	EC50 [1, 4] [µM]	EC50 [1, 5] [µM]	effect on hOtop1 currents [2]	sensitivity of channel to compound (NaV1.2)	sensitivity of channel to compound (KV1.3; vs 0.1% DMSO)	sensitivity of channel to compound (KV4.2)	effect on intracellular pH changes mediated by mOtop1, acidification [3]	effect on intracellular pH changes mediated by mOtop1, alkalinization [3]	inhibition ratio (KV1.3) [%]	inhibition ratio (KV4.2) [%]	effect on mOtop1 activity at alkaline or neutral pH ([1]; 10 μM, alkaline and neutral pH)	effect on pH 4.5-6.0 acid-activated mOtop1 currents ([1]; 10 μM, compared to the pH 3.5 group, Fig 1E)	EC50 ([1]; EC50, potentiation of mOtop1 currents, pH 6.0, on-current analysis, n = 5) [µM]	effect on pH 5.5-activated mOtop1 currents ([1]; 10 μM, pH 5.5)	sensitivity of channel to compound (KV2.1)	inhibition ratio (KV2.1) [%]
CC(C)c1noc2ncc(C(=O)c3ccccc3O)cc12 [HIMOP, (2-hydroxyphenyl)-(3-propan-2-yl-5-isoxazolo[5,4-b]pyridinyl)methanone]	without directly activating	did not potentiate	~10	16.8 ± 6.5	potent potentiation effects	completely resistant	–	–	increases intracellular pH changes	small but statistically significant increase in pHi; also recorded: increases intracellular pH changes; also recorded: slightly but significantly enhance	10.8	14.3	–	–	–	robust potentiation effects; also recorded: markedly potentiated; also recorded: potent potentiation effects	completely resistant	–
